Measured values: ChEMBL document CHEMBL3425408, “Design, synthesis, in vitro, and in vivo anticancer and antiangiogenic activity of novel 3-arylaminobenzofuran derivatives targeting the colchicine site on tubulin” (J Med Chem, 2015)
Active and inactive are the calls of the source. No cut-off for these calls is given here.

Assays:
HeLa [1] = assay: Induction of cell cycle arrest in human HeLa cells assessed as decrease in cyclin B expression at 100 to 250 nM after 48 hrs by Western blot analysis; assay type: functional, cell-based
How it was run: (§1)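 HeLa cells treated 24 or 48 h. Lysates cleared at 15000g, and 10 μg protein run on 7.5–15% SDS-PAGE and blotted to PVDF. Membranes blocked in 5% BSA and probed for cyclin B, p-cdc2 Tyr15 and cdc25c, then detected with peroxidase secondary and ECL. Blots stripped and reprobed for β-actin as loading control.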

HeLa [2] = assay: Induction of cell cycle arrest in human HeLa cells assessed as increase in cyclin B expression at 250 nM after 24 hrs by Western blot analysis; assay type: functional, cell-based; how it was run: as §1
A549 = assay: Antiproliferative activity against human A549 cells after 72 hrs by (3-(4,5-dimethylthiazol-2-yl)-2,5-diphenyltetrazolium bromide test; assay type: functional, cell-based; conditions: A549, 72 h
HT-29 = assay: Antiproliferative activity against human HT-29 cells after 72 hrs by (3-(4,5-dimethylthiazol-2-yl)-2,5-diphenyltetrazolium bromide test; assay type: functional, cell-based; conditions: HT-29, 72 h
HeLa [3] = assay: Induction of apoptosis in human HeLa cells assessed as increase in proportion of cells with depolarized mitochondria at 100 to […] by JC1 staining based flow cytometry; assay type: functional, cell-based
How it was run: (§2)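 HeLa cells treated 24 or 48 h, then stained with JC-1. Cells with depolarized mitochondria quantified by flow cytometry. Three independent experiments.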

HeLa [4] = assay: Induction of apoptosis in human HeLa cells assessed as reduction in Bcl2 expression at 100 to 250 nM after 48 hrs by Western blotting analysis
HeLa [5] = assay: Induction of apoptosis in human HeLa cells assessed as caspase 9 activation at 100 to 250 nM by Western blot analysis; conditions: TDE = time-dependent effect
HeLa [6] = assay: Induction of apoptosis in human HeLa cells assessed as accumulation of annexin-V positive cells after 24 to 48 hrs by annexin-V-FITC/PI based flow cytometry; assay type: functional, cell-based
How it was run: (§3)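 HeLa cells treated 24 or 48 h, then double-stained with annexin V-FITC and PI. Surface phosphatidylserine exposure measured by flow cytometry.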

HeLa [7] = assay: Induction of cell cycle arrest in human HeLa cells assessed as decrease in p-cdc2 Tyr15 expression at 100 to 250 nM after 48 hrs by Western blot analysis; assay type: functional, cell-based; how it was run: as §1
HeLa [8] = assay: Induction of apoptosis in human HeLa cells assessed as PARP cleavage at 100 to 250 nM after 24 to 48 hrs by Western blot analysis
HeLa [9] = assay: Induction of apoptosis in human HeLa cells assessed as caspase 3 activation at 100 to […] by Western blot analysis; assay type: functional, cell-based; conditions: TDE = time-dependent effect
How it was run: (§4)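 HeLa lysates prepared after the indicated times. 10 μg protein separated by SDS-PAGE on PVDF blots. Primary antibodies (2 h, room temperature) against PARP, caspase-3, cleaved caspase-9, Bcl-2 and Mcl-1, then peroxidase secondary with ECL detection. β-Actin reprobe used as loading control.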

Jurkat [10] = assay: Antiproliferative activity against human Jurkat cells after 72 hrs by (3-(4,5-dimethylthiazol-2-yl)-2,5-diphenyltetrazolium bromide test; assay type: functional, cell-based
How it was run: (§5)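 Jurkat, RS4;11 and HL-60 cells grown in RPMI-1640; MCF-7, A549, HeLa and HT-29 cells grown in DMEM; both media with 10% FBS and penicillin/streptomycin. 8 × 10^3 cells per well were preincubated 18 h at 37 °C, 5% CO2, then exposed 72 h to a concentration range (DMSO ≤0.25%). Read-out was MTT; IC50 was taken against cells given the maximum DMSO. Mean ± SE of at least three experiments.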

HeLa [11] = assay: Induction of cell cycle arrest in human HeLa cells assessed as increase in p-cdc2 Tyr15 expression at 250 nM after 24 hrs by Western blot analysis; assay type: functional, cell-based; how it was run: as §1
HeLa [12] = assay: Induction of apoptosis in human HeLa cells assessed as increase in proportion of cells with depolarized mitochondria after 24 to 48 hrs by JC1 staining based flow cytometry; assay type: functional, cell-based; conditions: TDE = time-dependent effect; how it was run: as §2
HeLa [13] = assay: Induction of apoptosis in human HeLa cells assessed as caspase 9 activation after 24 to 48 hrs by Western blot analysis; assay type: functional, cell-based; how it was run: as §4
HeLa [14] = assay: Induction of cell cycle arrest in human HeLa cells assessed as cell arrest at G2/M phase after 24 hrs by propidium iodide based flow cytometric analysis; assay type: functional
How it was run: (§6)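 HeLa or Jurkat cells (5 × 10^5) treated 24 h. Cells fixed in ice-cold 70% ethanol, lysed with RNase A and 0.1% Triton X-100, and stained with propidium iodide. DNA content analyzed by flow cytometry to give cell-cycle phase distribution.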

HeLa [15] = assay: Induction of apoptosis in human HeLa cells assessed as accumulation of annexin-V positive cells after at 100 to […] by annexin-V-FITC/PI based flow cytometry; assay type: functional, cell-based; conditions: TDE = time-dependent effect; how it was run: as §3
HeLa [16] = assay: Antiproliferative activity against human HeLa cells after 72 hrs by (3-(4,5-dimethylthiazol-2-yl)-2,5-diphenyltetrazolium bromide test; assay type: functional, cell-based
PBL [17] = assay: Cytotoxicity against human resting PBL cells after 72 hrs by MTT assay; assay type: cell-based
How it was run: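 Resting PBLs from healthy donors separated on a Lymphoprep gradient and incubated overnight in RPMI-1640 with 10% FBS. Nonadherent cells resuspended at 5 × 10^5 cells/mL without PHA and exposed to compound for 72 h. Viability read by MTT. […] Three experiments.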

HeLa [18] = assay: Induction of cells cycle arrest in human HeLa cells assessed as cell arrest at G2/M phase at > 60 nM after 24 hrs by propidium iodide based flow cytometric analysis; assay type: functional; how it was run: as §6
PBL [19] = assay: Cytotoxicity against human PHA-stimulated PBL cells after 72 hrs by MTT assay; assay type: cell-based
How it was run: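 PBLs came from healthy donors by Lymphoprep gradient, were washed and left overnight in RPMI-1640 with 10% FBS. Nonadherent cells at 5 × 10^5 cells/mL were stimulated with 2.5 μg/mL PHA and given a range of concentrations for 72 h. […] Mean ± SEM of three experiments.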

HeLa [20] = assay: Induction of apoptosis in human HeLa cells assessed as reduction in Mcl-1 expression at 100 to 250 nM after 48 hrs by Western blotting analysis
HeLa [21] = assay: Induction of apoptosis in human HeLa cells assessed as increase in ROS production at 100 to […] after 24 to 48 hrs by H2-DCFDA based flow cytometry; assay type: functional, cell-based
How it was run: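 HeLa cells treated 24 or 48 h, then loaded with H2-DCFDA. ROS measured by flow cytometry. Three independent experiments.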

[22] = Antiproliferative activity against human RS4:11 cells after 72 hrs by (3-(4,5-dimethylthiazol-2-yl)-2,5-diphenyltetrazolium bromide test; assay type: functional, cell-based; conditions: RS4-11, 72 h; how it was run: as §5
[23] = Antiproliferative activity against human HL60 cells after 72 hrs by (3-(4,5-dimethylthiazol-2-yl)-2,5-diphenyltetrazolium bromide test; assay type: functional, cell-based; conditions: HL-60, 72 h; how it was run: as §5
HeLa [24] = assay: Induction of cell cycle arrest in human HeLa cells assessed as increase in cyclin B expression at 100 nM after 24 hrs by Western blot analysis; assay type: functional, cell-based; how it was run: as §1
Jurkat [25] = assay: Induction of cells cycle arrest in human Jurkat cells assessed as cell arrest at G2/M phase at > 60 nM after 24 hrs by propidium iodide based flow cytometric analysis; assay type: functional; how it was run: as §6

SMILES | Activity (HeLa [1]) | Activity (HeLa [2]) | IC50 (A549) | IC50 (HT-29) | Activity (HeLa [3]) | Activity (HeLa [4]) | Activity (HeLa [5]) | Activity (HeLa [6]) | inhibition (HeLa [7]) | Activity (HeLa [8]) | Activity (HeLa [9]) | IC50 (Jurkat [10]) | Activity (HeLa [11]) | Activity (HeLa [12]) | Activity (HeLa [13]) | Activity (HeLa [14]) | Activity (HeLa [15]) | IC50 (HeLa [16]) | IC50 (PBL [17]) | Activity (HeLa [18]) | further results
CCOC(=O)c1oc2cc(OC)ccc2c1Nc1cc(OC)c(OC)c(OC)c1 | Active | Active | 36 nM | 17 nM | Dose-dependent effect | Active | tde | Dose-dependent effect | Active | Active | tde | 22 nM | Active | tde | Dose-dependent effect | Dose-dependent effect | tde | 13 nM | > 10000 nM | >70% | IC50 (PBL [19]): 6300 nM; Activity (HeLa [20]): Active; Activity (HeLa [21]): Active; IC50 [22]: 100 nM; IC50 [23]: 24 nM; Activity (HeLa [24]): Active; Activity (Jurkat [25]): >70%
COC(=O)c1oc2cc(OC)ccc2c1Nc1cc(OC)c(OC)c(OC)c1 | Active | Active | 9 nM | 3 nM | Dose-dependent effect | Active | tde | Dose-dependent effect | Active | Active | tde | 8 nM | Active | tde | Dose-dependent effect | Dose-dependent effect | tde | 2 nM | > 10000 nM | >70% | IC50 (PBL [19]): > 10000 nM; Activity (HeLa [20]): Active; Activity (HeLa [21]): Active; IC50 [22]: 0.3 nM; IC50 [23]: 5 nM; Activity (HeLa [24]): Active; Activity (Jurkat [25]): >70%
